Experimental data pooled from the literature.
Target: Leukocyte tyrosine kinase receptor (LTK, Homo sapiens, UniProt P29376)

C=CC(=O)N1CCC(C(=O)NCC(=O)N2CCN(c3nc(-c4cnc(N)nc4C(F)F)nc(N4CCOCC4)n3)CC2)CC1
remaining binding (binding, competition with immobilised ligand; 1 µM): 100%

CN(c1nccc(-c2cnn3ncccc23)n1)C1CC1
remaining binding (binding; 1 µM): 100%

Cc1nc(Cc2cccc(C(F)(F)F)c2)sc1-c1ccc(C(N)=O)nc1
remaining binding (cell-free assay, competition with immobilised ligand; 1 µM): 100%

O=C(c1ccc(Nc2ncc(Cl)c(-c3cc4ccccc4s3)n2)cc1)N1CCC(N2CCCC2)CC1
remaining binding (binding, competition with immobilised ligand; 1 µM): 100%

COc1cnc(Nc2cccc(S(N)(=O)=O)c2)nc1N1CCN(c2ccccc2)C(=O)C1
remaining binding (binding, competition with immobilised ligand; 1 µM): 91%

CN(C)c1nccc(-c2cnn3ncccc23)n1
remaining binding (binding; 1 µM): 92%

COc1ncc2cc3ccccc3nc2c1C#N
remaining binding (cell-free assay, competition with immobilised ligand; 5 µM): 100%

O=C(NCC1CCOCC1)c1n[nH]cc1NC(=O)c1c(F)cccc1F
remaining binding (binding, competition with immobilised ligand; 1 µM): 100%

CC(C)CC(=O)N1CCc2nc(-c3ccc(Br)cc3)nc(N(C)Cc3ccccc3)c2C1
remaining binding (cell-free assay, competition with immobilised ligand; 0.1 µM): 91%

Cc1cnn2ncc(-c3ccnc(N(C)C)n3)c2c1
remaining binding (binding; 1 µM): 98%

Cc1cc(-n2nc(Cc3cc(F)cc(C(F)(F)F)c3)nc2C)ccc1C(N)=O
remaining binding (cell-free assay, competition with immobilised ligand; 1 µM): 100%

FC(F)(F)Oc1cccc(-c2cnc3ccc(-c4ccncc4)nn23)c1
remaining binding (cell-free assay, competition with immobilised ligand; 5 µM): 100%

COc1ccnn2ncc(-c3ccnc(N(C)C)n3)c12
remaining binding (binding; 1 µM): 98%

COc1cnc(Nc2cccc(S(N)(=O)=O)c2)nc1N1CCN(c2ccccc2)CC1
remaining binding (binding, competition with immobilised ligand; 1 µM): 100%

CS(=O)(=O)N1CCCC(NC(=O)[C@H](CCC2CCCCC2)NC(=O)c2ccc(CNc3ncnc4c3nnn4-c3ccccc3)cc2)C1 (stereo partly shown)
remaining binding (cell-free assay, competition with immobilised ligand; 0.1 µM): 100%

O=C(NCCCN1CCOCC1)c1ccc(Nc2nccc(-c3cc4ccccc4s3)n2)cc1
remaining binding (binding, competition with immobilised ligand; 1 µM): 100%

N[C@@H]1CCN(c2nccc(-c3cnn4ncccc34)n2)C1
remaining binding (binding; 1 µM): 100%

O=C(c1ccc(Nc2ncc(Cl)c(-c3ccc(Cl)s3)n2)cc1)N1CCC(N2CCCC2)CC1
remaining binding (binding, competition with immobilised ligand; 1 µM): 90%

CC(=O)C1=C(C)N(c2cccc(C(F)(F)F)c2)C(=O)N[C@@H]1c1ccc(C#N)nc1
remaining binding (cell-free assay, competition with immobilised ligand; 1 µM): 92.6%

C[C@@H]1CCN(c2nccc(-c3cnn4ncccc34)n2)C1
remaining binding (binding; 1 µM): 93%

C[C@@H]1CN(c2cc(-c3n[nH]c4ccc(OC5(C)CC5)cc34)ncn2)C[C@H](C)O1
remaining binding (cell-free assay, competition with immobilised ligand; 0.1 µM): 84%

C[C@@H](c1ccc(-n2cnc3c(N)ncnc32)cc1)N1CCc2nn(C)c(Cc3ccccc3)c2C1=O
remaining binding (binding, competition with immobilised ligand; 0.1 µM): 87%
